Assay results of several laboratories.
Each line is one published result; the experiments were not run side by side.
Target: Serine/threonine-protein kinase tousled-like 2 (TLK2, Homo sapiens, UniProt Q86UE8)

Structure (SMILES) | assay | conditions | remaining binding [%]
N#CC1(c2ccccn2)CCN(Cc2cc(C(=O)N3CCCC3)c(=O)n3ccccc23)CC1 | cell-free assay, competition with immobilised ligand | 1 µM | 100
COc1ccnn2ncc(-c3ccnc(N(C)C)n3)c12 | binding | 1 µM | 100
CC1=C(C#N)[C@@H](c2ccc3[nH]nc(C)c3c2)C(C#N)=C(c2ccc(Cl)cc2)N1 | cell-free assay, competition with immobilised ligand | 1 µM | 100
CN(c1nccc(-c2cnn3ncccc23)n1)C1CC1 | binding | 1 µM | 100
O=C(c1ccc(Nc2ncc(Cl)c(-c3ccc(Cl)s3)n2)cc1)N1CCC(N2CCCC2)CC1 | binding, competition with immobilised ligand | 1 µM | 29
CN(C)c1nccc(-c2cnn3ncccc23)n1 | binding | 1 µM | 100
COc1cnc(Nc2cccc(S(N)(=O)=O)c2)nc1N1CCN(c2ccccc2)CC1 | binding, competition with immobilised ligand | 1 µM | 96
CCN1CCN(Cc2ccc(C(=O)Nc3ccc(C)c(Oc4ccc5c(c4)CC(=O)N5)c3)cc2C(F)(F)F)CC1 | binding, competition with immobilised ligand | 1 µM | 94
Cc1nc(C2CCN(C(=O)c3ccc(OC(F)(F)F)cc3N)CC2)c2ncc(N3CCN(C)CC3)cc2n1 | cell-free assay, competition with immobilised ligand | 1 µM | 100
FC(F)(F)Oc1cccc(-c2cnc3ccc(-c4ccncc4)nn23)c1 | binding, competition with immobilised ligand | 5 µM | 93
C[C@@H]1CCN(c2nccc(-c3cnn4ncccc34)n2)C1 | binding | 1 µM | 100
CO[C@@H](C)c1c(Nc2ccc([C@H](N(C)C(=O)C3CCS(=O)(=O)CC3)C(F)(F)F)cc2)cnc2cc(Cl)nn12 | cell-free assay, competition with immobilised ligand | 1 µM | 92
O=C(NCCCN1CCOCC1)c1ccc(Nc2ncc(Cl)c(-c3ccc(Cl)s3)n2)cc1 | binding, competition with immobilised ligand | 1 µM | 77
O=C(NCC1CCOCC1)c1n[nH]cc1NC(=O)c1c(F)cccc1F | binding, competition with immobilised ligand | 1 µM | 100
Nc1ncc2c(n1)-c1c([nH]c3ccc(C#CC4CC4)cc13)CCCC2 | binding, competition with immobilised ligand | 1 µM | 100
NS(=O)(=O)c1cc(NC(=O)C2(c3ccccc3Cl)CC2)ccc1Oc1cccc(Cl)c1 | cell-free assay, competition with immobilised ligand | 1 µM | 100
N[C@H]1CCN(c2nccc(-c3cnn4ncccc34)n2)C1 | binding | 1 µM | 100
Cc1cnc(Nc2ccc(C(=O)N3CCC(N4CCCC4)CC3)cc2)nc1-c1cc2ccccc2s1 | binding, competition with immobilised ligand | 1 µM | 15
Cc1cnn2ncc(-c3ccnc(N(C)C)n3)c2c1 | binding | 1 µM | 100
CNC(=O)Nc1ccc2c(c1)[C@@]1(CC2)OC(=O)N(CC(=O)N(Cc2ccc(F)cc2)[C@@H](C)C(F)(F)F)C1=O | cell-free assay, competition with immobilised ligand | 1 µM | 100
CNC(=O)[C@@H]1CC[C@@H](n2c(-c3ccc4cnccc4c3)nc3ccc(C(=O)NCc4cccc(C(N)=O)c4)cc32)C1 | binding, competition with immobilised ligand | 1 µM | 100
